Compound activity (PubChem BioAssay)
Rows were chosen to be rich in hits. Some 5.1% of all compounds tested hit in one or more screens of this group.
NF-kB expr up: NF-kB expression increase, human neuronal cells. NF-kB reporter expression; active compounds read high. fold change at 12.5 µM. 190,000 compounds, 1.6% hits. AID 1239; in the data active means fold change above about 3.3
STAT1 act-1: STAT1 signaling activation; NIH 3T3 STAT1-luciferase reporter, IFN-gamma, luminescence; 100% = IFN-gamma alone, no compound; activation (% of control), % at 5.5 µM; 200,000 compounds, 2.6% hits; AID 932;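 active means activation above the screen-wide mean activation plus 3 SD, cut at about 130% in these data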
STAT3 inh: inhibitors of IL-6 induced STAT3 signaling | U3A cells, IL-6 STAT3-luciferase reporter, luminescence; host cell line lacks STAT1 | inhibition, % at 5.5 µM | 190,000 compounds, 0.89% hits;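 active means inhibition above the mean inhibition across all screened compounds plus 3 SD, cut at about 44% in these data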
STAT1 inh: STAT1 signaling inhibition | NIH 3T3 STAT1-luciferase reporter, IFN-gamma, luminescence | inhibition, % at 5.5 µM | 200,000 compounds, 0.35% hits;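 active means inhibition above a set limit, the mean inhibition across all tested compounds plus 3 SD, cut at about 34% in these data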
STAT3 act-1: activators of IL-6 induced STAT3 signaling; 190,000 compounds, 0.91% hits; U3A cells, IL-6 STAT3-luciferase reporter, luminescence; 100% = signal with IL-6 EC80 alone; AID 871; activation (% of control), % at 5.6 µM;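 active means activation above the screen-wide mean of compound activation plus 3 SD, cut at about 130% in these data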
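Detection: reporter luminescence signal / Assay system: STAT1-lacking human U3A cells, STAT3 luciferase reporter / Incubation: compound pre-incubation 1 h before IL-6, then 6 h stimulation at 37 °C / Control set: IL-6-only high control / Read-out: % activation relative to IL-6 control / Probe or stimulus: Interleukin-6, 33 ng/mL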
APP 5'UTR act: activates APP 5'UTR luciferase reporter. SH-SY5Y APP 5'UTR luciferase reporter, luminescence; zero percent = DMSO vehicle wells. 190,000 compounds, 1% hits. activation, % at 2 µM. AID 1276;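 active means activation above a set limit, based on mean plus 3 SD of controls, cut at about 140% in these data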
STAT3 act-2: STAT3 activation, confirmation assay | shares compounds with STAT3 act-1 | U3A STAT3-luciferase reporter, IL-6 potentiation, luminescence; U3A cells lack STAT1; 100 means same as IL-6 alone | potentiation (% of control), % at 5.7 µM | 1,200 compounds, 64% hits;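 active means percent activation of the STAT3 luciferase reporter above a set limit taken from the earlier primary screen, cut at about 130% in these data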
NFkB act 2: activates NF-kappaB, counter-screen to STAT3 activators; 1,200 compounds, 11% hits; shares compounds with STAT3 act-1; activation (% of control), % at 5.7 µM; human cells, NF-kappaB reporter activation; in the data active means activation above about 120%;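 further: reporter induced by TNF-alpha stimulation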
STAT1 act-2: STAT1 activation in STAT3 activator counter-screen; shares compounds with STAT3 act-1; NIH 3T3 STAT1-luciferase reporter, IFN-gamma, luminescence; activation (% of control), % at 5.7 µM; 1,200 compounds, 13% hits; AID 1318;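 active means activation above the solvent-only control well mean plus 3 SD, set per screening run, cut at about 120% in these data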
Hits are given with their value; - = inactive; . = not tested or not shown.

SMILES	NF-kB expr up	STAT1 act-1	STAT3 inh	STAT1 inh	STAT3 act-1	APP 5'UTR act	STAT3 act-2	NFkB act 2	STAT1 act-2
O=C1C(C=NCc2ccco2)=C(O)c2ccccc21	-	-	-	-	141	-	187	135	164
Cc1cc(SCC(=O)OC/C(O)=C(\C#N)c2nc3ccccc3[nH]2)c(C)cc1Br	-	-	-	-	-	-	.	.	.
O=C(NCc1ccco1)c1cc2c(s1)CCCCC2	-	-	-	-	-	-	.	.	.
Cc1cc2c(o1)CC(C)(C)CC2=O	-	-	-	-	-	-	.	.	.
O=C(Nc1cc(C(F)(F)F)ccc1N1CCOCC1)C1Cc2ccccc2CN1C(=O)c1ccco1 (stereo not drawn)	-	-	-	-	139.3	-	-	-	-
Cn1ccnc1Sc1ccc(/C=N/NC(=O)c2ccccc2O)cc1[N+](=O)[O-]	-	-	-	-	149.2	-	177.4	-	124.3
COc1ccc(NS(=O)(=O)c2c(C)n(C)c(=O)n(C)c2=O)cc1OC	-	-	-	-	-	-	.	.	.
O=C(O)CCN1C(=O)/C(=C\c2ccncc2)SC1=S	-	-	-	-	-	-	.	.	.
O=C(NCc1ccccc1)NC1(C(=O)N2CCN(c3ncccn3)CC2)CCCCC1	-	-	-	-	-	-	.	.	.
COC(=O)C1CCN(C(=O)COC(=O)Cc2c[nH]c3ccccc23)CC1	-	-	-	-	140	-	-	-	-
COCCn1c(N2CCN(c3ccc(OC)cc3)CC2)nc2c1c(=O)n(C)c(=O)n2C	-	-	-	-	-	-	.	.	.
CCOc1ccccc1C(=O)NC(C(=O)Nc1cccc(S(N)(=O)=O)c1)C(C)C (stereo not drawn)	-	-	-	-	-	-	.	.	.
CCCCc1n[nH]c2c1/C(=N/O)CC(c1ccccc1)C2 (stereo not drawn)	-	-	-	-	-	-	.	.	.
COc1ccccc1/C=C(/CC(=O)NCc1ccc(F)cc1)c1nc2ccccc2s1	-	-	-	-	136	-	-	-	-
COc1ccc(N=c2oc3ccc(OC)cc3cc2-c2nc3ccccc3[nH]2)cc1	-	-	-	-	142.7	-	-	-	-
Cc1csc(-c2coc3cc(O)cc(C)c3c2=O)n1	-	-	-	-	148	-	160	-	131
COc1cccc(-c2cc(C(F)(F)F)c3c(N)c(C#N)sc3n2)c1	-	-	-	-	153	-	134	-	-
Cc1cc(N2CCN(C)CC2)n2cc(-c3ccc(F)cc3)nc2n1	-	-	-	-	-	-	.	.	.
C/C(CCN1CCCCc2nc(C)c(C)cc21)=N\O[C@H](C)c1cn([C@H](CO)Cc2ccccc2)nn1	-	-	-	-	-	-	.	.	.
O=C(O)C1C2CCC(O2)C1C(=O)Nc1ccc(O)cc1 (stereo not drawn)	-	-	-	-	-	-	.	.	.
CC(=O)Oc1ccccc1C(=O)Oc1ccc(/C=N/n2cnnc2)cc1	-	-	-	-	-	-	.	.	.
COC(=O)c1cccc(C(=O)Nc2ccc(C)cc2Br)n1	-	-	-	-	141	-	-	-	-
CCc1ccc(N(C(=O)c2csnn2)C(C(=O)NC(C)(C)C)c2ccccn2)cc1 (stereo not drawn)	-	-	-	-	139	-	135	-	-
O=S(=O)(c1ccc(N2CCCCCC2)nc1)N1CCCC1	-	-	-	-	-	-	.	.	.
CCOc1cc(S(=O)(=O)Nc2ccccc2CC)ccc1Cl	-	-	-	-	-	-	.	.	.
SMILES	NF-kB expr up	STAT1 act-1	STAT3 inh	STAT1 inh	STAT3 act-1	APP 5'UTR act	STAT3 act-2	NFkB act 2	STAT1 act-2
Fc1ccc(N=C2NN=C(c3cc(F)ccc3F)CS2)cc1	-	-	-	-	-	-	.	.	.
Cc1[nH]n(-c2ccccc2)c(=O)c1/C=N/O	-	-	-	-	-	-	.	.	.
CCOC(=O)c1[nH]c2ccccc2c1NC(=S)Nc1cc(C)ccc1C	-	-	-	-	155.0	-	149.8	-	-
CCCc1nnc(NC(=O)CC(=O)OCC)s1	-	-	-	-	-	-	.	.	.
O=C(NC(=S)Nc1nc(-c2ccccc2)cs1)c1ccco1	-	-	-	-	139	-	140	-	-
COc1cc(C(=O)Nc2cc(C)ccn2)cc(OC)c1OC	-	-	-	-	-	-	.	.	.
[O-]/C(=C(\C(=S)Nc1cccc2ccccc12)[n+]1ccccc1)c1cccs1	-	-	-	-	143	-	136	-	-
COC(=O)C1=C(NC(=O)c2ccc(Br)cc2)CCS1	-	-	-	-	146	-	133	-	-
Cc1cccc(/C(N)=N/OC(=O)COc2ccc(Cl)cc2)c1	-	-	-	-	-	-	.	.	.
O=C(c1ccccc1)c1nn(-c2ccc(Cl)cc2)cc1C(=O)c1cc2ccccc2oc1=O	-	-	-	-	136	-	-	-	-
NC(=O)CCn1c2ccccc2c2ccccc21	-	-	-	-	-	-	.	.	.
O=C(O)c1cc(Cl)c2ccccc2c1O	-	-	-	-	139	-	-	-	-
O=C(c1cc2c(s1)CCCC2)N1CCN(S(=O)(=O)c2ccccc2C(F)(F)F)CC1	-	-	-	-	139	-	-	-	-
CCOC(=O)N1CCC2(O)CCCCC2C1c1ccc(F)cc1 (stereo not drawn)	-	-	-	-	-	-	.	.	.
FC(F)(F)c1cc(Cl)c2nc(-c3ccccc3)cn2c1	11	-	-	-	158	164	173	140	202
Cc1c(/C=N\NC(=O)C2COc3ccccc3O2)c2ccccc2n1C (stereo not drawn)	-	-	-	-	139.1	-	-	-	-
COc1ccc(C(=O)COC(=O)c2ccco2)cc1	-	-	-	-	-	-	.	.	.
O=c1c(-c2ccco2)[n+]([O-])c2ccccc2n1OCc1ccccc1[N+](=O)[O-]	-	-	-	-	-	-	.	.	.
CN/N=C(\Cc1nc2ccccc2[nH]1)c1ccc([N+](=O)[O-])cc1	-	-	-	-	136.0	-	165.8	-	-
O=C1c2ccccc2CC1Sc1nnc(-c2ccccn2)o1 (stereo not drawn)	-	-	-	-	148.8	-	-	-	-
O=C(NC(=S)Nc1nc(-c2ccccc2)cs1)c1cccs1	-	-	-	-	142	-	147	-	-
Cc1cc(C)nc(N2CCC(C(=O)NCc3cccc(C(F)(F)F)c3)CC2)n1	-	-	-	-	-	-	.	.	.
Cc1cccc(OCC(=O)Nc2ccc3c(c2)OCO3)c1C	-	-	-	-	-	-	.	.	.
Cc1ccc(SCCC(=O)NC(C)C)cc1	-	-	-	-	-	-	.	.	.
